The values below come from ChEMBL document CHEMBL3616416, “Imidazolidine-4-one derivatives in the search for novel chemosensitizers of Staphylococcus aureus MRSA: synthesis, biological evaluation and molecular modeling studies” (Eur J Med Chem, 2015).

In assay [1] the test system is Staphylococcus aureus. The experiment in a line: Antimicrobial activity against methicillin-resistant Staphylococcus aureus HEMSA incubated for 20 hrs by serial dilution broth microplate method. Type of assay: functional. A digest of the protocol: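 Broth microdilution MIC per CLSI in Mueller-Hinton broth against clinical isolate MRSA HEMSA 5. Bacterial suspension adjusted to OD 0.5, diluted 1:100 and added to serial two-fold dilutions of test agent. Ampicillin/sulbactam used at 2:1 ratio. Growth read after 20 h at 37 °C.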

Assay [2] has as its system Staphylococcus aureus. Put plainly: Potentiation of ciprofloxacin -induced antibacterial activity against Staphylococcus aureus ATCC 25923 assessed as reduction in […] MIC incubated for 20 hrs by serial dilution broth microplate method. The assay is classed as functional, organism-based.
Assay [3] relates to Staphylococcus aureus. The experiment in a line: Potentiation of […] antibacterial activity against Staphylococcus aureus ATCC 25923 assessed as reduction in ampicillin and sulbactam MIC MIC incubated for 20 hrs by serial dilution broth microplate method. Type of assay: functional, organism-based.
Assay [4] addresses T1, Methicillin resistance mecR1 protein (Staphylococcus aureus) (UniProt P0A0B1).
T1 sequence (whole entry): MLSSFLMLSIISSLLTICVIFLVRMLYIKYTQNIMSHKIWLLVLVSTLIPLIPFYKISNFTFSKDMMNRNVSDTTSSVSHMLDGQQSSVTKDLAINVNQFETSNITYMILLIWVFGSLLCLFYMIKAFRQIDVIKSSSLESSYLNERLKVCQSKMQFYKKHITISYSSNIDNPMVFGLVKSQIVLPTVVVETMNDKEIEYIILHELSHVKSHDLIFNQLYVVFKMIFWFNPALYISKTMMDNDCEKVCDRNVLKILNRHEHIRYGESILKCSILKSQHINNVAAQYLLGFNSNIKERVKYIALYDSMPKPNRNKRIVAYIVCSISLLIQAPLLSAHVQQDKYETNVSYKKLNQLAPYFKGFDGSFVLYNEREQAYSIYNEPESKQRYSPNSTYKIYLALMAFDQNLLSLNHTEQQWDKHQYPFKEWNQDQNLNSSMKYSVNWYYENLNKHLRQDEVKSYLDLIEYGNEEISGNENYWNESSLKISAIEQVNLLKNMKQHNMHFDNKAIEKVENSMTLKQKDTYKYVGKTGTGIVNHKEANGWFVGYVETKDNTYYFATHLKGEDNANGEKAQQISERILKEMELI
The experiment in a line: Inhibition of MecR1 in methicillin-resistant Staphylococcus aureus HEMSA assessed as reduction in ciprofloxacin MIC at 0.5 mM incubated for 20 hrs by serial dilution broth microplate method. A digest of the protocol: (§1)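 Chemosensitization in MRSA HEMSA 5 measured by CLSI broth microdilution in Mueller-Hinton broth. Serial two-fold dilutions of antibiotic (oxacillin, cloxacillin, ampicillin/sulbactam 2:1, ciprofloxacin or neomycin) combined with compound at fixed concentration not exceeding ¼ of its own MIC. Inoculum OD 0.5 diluted 1:100. Read after 20 h at 37 °C. Result given as fold reduction of antibiotic MIC.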

In assay [5] the target is T1, Methicillin resistance mecR1 protein (Staphylococcus aureus). The experiment in a line: Inhibition of MecR1 in methicillin-resistant Staphylococcus aureus HEMSA assessed as reduction in ampicillin and sulbactam MIC at 0.5 mM incubated for 20 hrs by serial dilution broth microplate method. In outline:
as §1

Assay [6] has the same target. The experiment in a line: Inhibition of MecR1 in methicillin-resistant Staphylococcus aureus HEMSA assessed as reduction in oxacillin A MIC at 0.5 mM incubated for 20 hrs by serial dilution broth microplate method. In outline: as §1
For assay [7] the target is unchanged. Put plainly: Inhibition of MecR1 in methicillin-resistant Staphylococcus aureus HEMSA assessed as reduction in neomycin MIC at 0.5 mM incubated for 20 hrs by serial dilution broth microplate method. In outline: as §1
For assay [8], the system named is Staphylococcus aureus. Put plainly: Potentiation of […] antibacterial activity against Staphylococcus aureus ATCC 25923 assessed as reduction in cloxacillin MIC incubated for 20 hrs by serial dilution broth microplate method. Type of assay: functional, organism-based.
Assay [9] relates to Staphylococcus aureus. Put plainly: Potentiation of oxacillin-induced antibacterial activity against Staphylococcus aureus ATCC 25923 assessed as reduction in oxacillin MIC at 0.5 mM incubated for 20 hrs by serial dilution broth microplate method. The assay is classed as functional, organism-based.
Assay [10] deals with Staphylococcus aureus. Put plainly: Antimicrobial activity against Staphylococcus aureus ATCC 25923 incubated for 20 hrs by serial dilution broth microplate method. The assay is classed as functional. Conditions: ATCC 25923, 20 h. A digest of the protocol:
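Broth dilution per CLSI in Mueller-Hinton broth, serial two-fold dilutions; compounds alone against reference strain, inoculum from suspension at OD 0.5 diluted 1:100; read after 20 h at 37 °C. MIC taken as lowest concentration inhibiting growth.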

In assay [11] the target is T1, Methicillin resistance mecR1 protein (Staphylococcus aureus). The experiment in a line: Inhibition of MecR1 in methicillin-resistant Staphylococcus aureus HEMSA assessed as reduction in cloxacillin MIC at 0.5 mM incubated for 20 hrs by serial dilution broth microplate method. In outline:
as §1

Assay [12] deals with Staphylococcus aureus. Put plainly: Potentiation of neomycin-induced antibacterial activity against Staphylococcus aureus ATCC 25923 assessed as reduction in […] MIC incubated for 20 hrs by serial dilution broth microplate method. The assay is classed as functional, organism-based.
Assay [13] deals with Staphylococcus aureus. Put plainly: Resistance index, ratio of MIC for methicillin-resistant Staphylococcus aureus HEMSA to MIC for Staphylococcus aureus ATCC 25923. Type of assay: functional.
Assay [14] has as its target T1, Methicillin resistance mecR1 protein (Staphylococcus aureus). The experiment in a line: Inhibition of MecR1 in methicillin-resistant Staphylococcus aureus HEMSA assessed as reduction in oxacillin A MIC at 0.25 mM incubated for 20 hrs by serial dilution broth microplate method. A digest of the protocol:
as §1

Assay [15] has the same target. The experiment in a line: Inhibition of MecR1 in methicillin-resistant Staphylococcus aureus HEMSA assessed as reduction in neomycin MIC at 0.25 mM incubated for 20 hrs by serial dilution broth microplate method. In outline: as §1
Assay [16] shares this target. Put plainly: Inhibition of MecR1 in methicillin-resistant Staphylococcus aureus HEMSA assessed as reduction in cloxacillin MIC at 0.25 mM incubated for 20 hrs by serial dilution broth microplate method. In outline:
as §1

For assay [17] the target is unchanged. Put plainly: Inhibition of MecR1 in methicillin-resistant Staphylococcus aureus HEMSA assessed as reduction in ampicillin and sulbactam MIC at 0.25 mM incubated for 20 hrs by serial dilution broth microplate method. A digest of the protocol:
as §1

For assay [18] the target is unchanged. The experiment in a line: Inhibition of MecR1 in methicillin-resistant Staphylococcus aureus HEMSA assessed as reduction in ciprofloxacin MIC at 0.25 mM incubated for 20 hrs by serial dilution broth microplate method. In outline:
as §1

For assay [19] the target is unchanged. The experiment in a line: Inhibition of MecR1 in methicillin-resistant Staphylococcus aureus HEMSA assessed as reduction in oxacillin A MIC at 0.125 mM incubated for 20 hrs by serial dilution broth microplate method. In outline:
as §1

For assay [20] the target is unchanged. Put plainly: Inhibition of MecR1 in methicillin-resistant Staphylococcus aureus HEMSA assessed as reduction in ciprofloxacin MIC at 0.0039 mM incubated for 20 hrs by serial dilution broth microplate method. In outline: as §1
Assay [21] shares this target. The experiment in a line: Inhibition of MecR1 in methicillin-resistant Staphylococcus aureus HEMSA assessed as reduction in neomycin MIC at 0.0039 mM incubated for 20 hrs by serial dilution broth microplate method. A digest of the protocol:
as §1

The target is the same in assay [22]. The experiment in a line: Inhibition of MecR1 in methicillin-resistant Staphylococcus aureus HEMSA assessed as reduction in ampicillin and sulbactam MIC at 0.0039 mM incubated for 20 hrs by serial dilution broth microplate method. A digest of the protocol:
as §1

For assay [23], the system named is Staphylococcus aureus. The experiment in a line: Potentiation of oxacillin-induced antibacterial activity against Staphylococcus aureus ATCC 25923 assessed as reduction in oxacillin MIC at 0.0005 mM incubated for 20 hrs by serial dilution broth microplate method. The assay is classed as functional, organism-based.
For assay [24], the target named is T1, Methicillin resistance mecR1 protein (Staphylococcus aureus). Put plainly: Inhibition of MecR1 in methicillin-resistant Staphylococcus aureus HEMSA assessed as reduction in cloxacillin MIC at 0.0039 mM incubated for 20 hrs by serial dilution broth microplate method. In outline:
as §1

For assay [25] the target is unchanged. Put plainly: Inhibition of MecR1 in methicillin-resistant Staphylococcus aureus HEMSA assessed as reduction in oxacillin A MIC at 0.0039 mM incubated for 20 hrs by serial dilution broth microplate method. In outline: as §1

Values after ≈ are worked out from the molar mass of the structure shown. Active and inactive are the calls of the source.

The term MIC denotes the smallest concentration in the dilution series that meets the test's criterion for growth inhibition. Turning to `CC1(c2cccc3ccccc23)NC(=O)N(CCCN)C1=O` (stereo not given), the MIC in assay [1] and in assay [10] was above 1000 µM throughout. Further, the result in [2], in assay [3], in assay [8], in assay [9] and in assay [12] was inactive. For the same molecule, the inhibition entry in [4], in [5], in [6], in assay [7] and in assay [11] was “inactive” each time.

As to `O=C1N/C(=C\c2ccc(Cl)cc2)C(=O)N1CC(O)CN1CCNCC1` (stereo not given), the minimum inhibitory concentration (MIC) was 1000 µM (≈ 365 µg/mL) in assay [1] and above 1000 µM in assay [10].

Consider `CC1(c2cccc3ccccc23)NC(=O)N(CCCCN)C1=O` (stereo not given), for which the MIC in assay [1] and in [10] was above 1000 µM in each case. In assay [6], the inhibition result was “inactive”. Also, the result in assay [9] was inactive.

With `O=C(O)c1cn(C2CC2)c2cc(N3CCNCC3)c(F)cc2c1=O` [CIPROFLOXACIN], the results for the MIC in assay [1] and in assay [10] were 14 µM (≈ 4.64 µg/mL) and 0.38 µM (≈ 0.126 µg/mL), respectively. Besides, the Ratio in assay [13] came out at 37.

As to `CC1(c2cccc3ccccc23)NC(=O)N(CCCCCN)C1=O` (stereo not given), the MIC in [1] was 1000 µM (≈ 325 µg/mL); in assay [10], above 1000 µM. Also, the outcome in [9] was inactive. The inhibition result in assay [14] is “inactive”.

Turning to `Cc1onc(-c2ccccc2Cl)c1C(=O)N[C@@H]1C(=O)N2[C@@H]1SC(C)(C)[C@@H]2C(=O)O` [CLOXACILLIN], the MIC in assay [1] was found to be 160 µM (≈ 69.7 µg/mL); in assay [10] it was 0.42 µM (≈ 0.183 µg/mL).

In the case of `O=C1N/C(=C\c2ccc(Cl)cc2Cl)C(=O)N1CC(O)CN1CCNCC1` (stereo not given), the MIC in assay [1] and in assay [10] was above 1000 µM in each case. The inhibition result in assay [6] is “inactive”. Moreover, the result in assay [9] was inactive.

For the molecule `O=C1NC(N2CCNCC2)=N/C1=C\c1cccs1`, the MIC in [1] and in assay [10] was above 1000 µM throughout. Besides, the result in assay [2], in assay [3], in assay [8], in assay [9] and in assay [12] was inactive. Further, the inhibition entry in assay [4], in assay [5], in [6], in [7] and in assay [11] was “inactive” in each case.

With `NC[C@@H]1O[C@H](O[C@H]2[C@@H](O)[C@H](O[C@@H]3[C@@H](O)[C@H](N)C[C@H](N)[C@H]3O[C@H]3O[C@H](CN)[C@@H](O)[C@H](O)[C@H]3N)O[C@@H]2CO)[C@H](N)[C@@H](O)[C@@H]1O` [FRAMYCETIN], the MIC in [1] is 240 µM (≈ 148 µg/mL); in assay [10] it was 1 µM (≈ 0.615 µg/mL). Moreover, in assay [13], the Ratio was 240.

Consider `O=C1NC(N2CCNCC2)=N/C1=C\c1ccsc1`, for which the inhibition entry in assay [15], in [16], in assay [17], in assay [18] and in [14] was “inactive” each time. The MIC in [1] is 1000 µM (≈ 262 µg/mL); in [10] it was above 1000 µM. For the same molecule, the result in assay [2], in [3], in assay [8], in [9] and in [12] was inactive.

Turning to `O=C1NC(N2CCNCC2)=N/C1=C\c1ccc(Cl)cc1`, the MIC is 500 µM (≈ 145 µg/mL) in assay [1] and above 1000 µM in [10]. The inhibition result in assay [19] was “inactive”. For the same molecule, the outcome in assay [9] was inactive.

Turning to `COc1ccc(/C=C2\NC(=O)N(CC(O)CNCCCN3CCN(C)CC3)C2=O)cc1` (stereo not given), the MIC in assay [1] and in assay [10] was above 1000 µM in each case. The result in [2], in assay [3], in assay [8], in assay [9] and in assay [12] was inactive. Moreover, the fold change (FC) in assay [4] is 2; in [5], 2; in assay [6], 2; in [11], 8. Further, the inhibition result in assay [7] is “inactive”.

In the case of `Cc1onc(-c2ccccc2)c1C(=O)N[C@@H]1C(=O)N2[C@@H]1SC(C)(C)[C@@H]2C(=O)O` [OXACILLIN], the MIC in assay [1] came to 710 µM (≈ 285 µg/mL); in assay [10], 0.47 µM (≈ 0.189 µg/mL). Moreover, the Ratio in assay [13] is above 1500.

In the case of `O=C1NC(N2CCNCC2)=N/C1=C\c1cc2ccccc2c2ccccc12`, the inhibition result in assay [20], in assay [21], in assay [22] and in assay [25] was “inactive” each time. Moreover, the MIC in assay [1] amounted to 15.6 µM (≈ 5.56 µg/mL); in assay [10] it was 1.9 µM (≈ 0.677 µg/mL). The outcome in assay [2], in assay [3], in assay [8], in assay [23] and in assay [12] was inactive. In addition, in assay [24], the fold change (FC) is 2. In addition, in assay [13], the Ratio amounted to 8.
